Results as given in ChEMBL document CHEMBL4480458, “Synthesis and Anti-inflammatory Evaluation of ( R)-, ( S)-, and (±)-Sanjuanolide Isolated from Dalea frutescens” (J Nat Prod, 2019).
Active and inactive are the calls of the source. The rule behind the calls is not given here.

Columns and labels:
Format in all cases: functional, cell-based
RAW264.7 [1] = assay: Antiinflammatory activity in mouse RAW264.7 cells assessed as inhibition of LPS-induced […] mRNA expression pretreated for 30 mins followed by LPS-stimulation and measured after 24 hrs by trizol reagent based qRT-PCR analysis
In short: (§1)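 RAW 264.7 macrophages were grown in DMEM with 10% FBS and penicillin/streptomycin at 37 °C, 5% CO2. Cells were plated at 7.0 × 10^5/plate and incubated overnight, then pretreated 30 min with compound at 2.5 or 10 μM before LPS at 1.0 μg/mL for 24 h. Total RNA was extracted and qPCR was run, with each gene normalized to β-actin. Values are % of LPS control, mean ± SEM of three independent experiments, Student's t test.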

RAW264.7 [2] = assay: Antiinflammatory activity in mouse RAW264.7 cells assessed as inhibition of LPS-induced IL1beta mRNA expression pretreated for 30 mins followed by LPS-stimulation and measured after 24 hrs by trizol reagent based qRT-PCR analysis; in short: as §1
RAW264.7 [3] = assay: Antiinflammatory activity in mouse RAW264.7 cells assessed as inhibition of LPS-induced ICAM1 mRNA expression pretreated for 30 mins followed by LPS-stimulation and measured after 24 hrs by trizol reagent based qRT-PCR analysis; in short: as §1
RAW264.7 [4] = assay: Antiinflammatory activity in mouse RAW264.7 cells assessed as inhibition of LPS-induced COX2 mRNA expression pretreated for 30 mins followed by LPS-stimulation and measured after 24 hrs by trizol reagent based qRT-PCR analysis; in short: as §1
RAW264.7 [5] = assay: Antiinflammatory activity in mouse RAW264.7 cells assessed as inhibition of LPS-induced IL-6 production pretreated for 30 mins followed by LPS-stimulation and measured after 24 hrs by ELISA
In short: (§2)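 RAW 264.7 cells were seeded at 400 000 per well in DMEM and held for 24 h at 37 °C, 5% CO2. They were pretreated 30 min with vehicle or compound at 1, 2.5, 5 or 10 μM, then stimulated with LPS at 0.5 μg/mL for 24 h. Supernatant cytokine was measured by ELISA. IC50 was taken from the concentration series, and significance was tested against LPS vehicle.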

RAW264.7 [6] = assay: Antiinflammatory activity in mouse RAW264.7 cells assessed as inhibition of LPS-induced TNFalpha mRNA expression pretreated for 30 mins followed by LPS-stimulation and measured after 24 hrs by trizol reagent based qRT-PCR analysis; in short: as §1
RAW264.7 [7] = assay: Antiinflammatory activity in mouse RAW264.7 cells assessed as inhibition of LPS-induced TNFalpha production pretreated for 30 mins followed by LPS-stimulation and measured after 24 hrs by ELISA; in short: as §2
RAW264.7 [8] = assay: Antiinflammatory activity in mouse RAW264.7 cells assessed as inhibition of LPS-induced IL-6 mRNA expression pretreated for 30 mins followed by LPS-stimulation and measured after 24 hrs by trizol reagent based qRT-PCR analysis; in short: as §1

IC50 (RAW264.7 [5]) [nM]	IC50 (RAW264.7 [7]) [nM]	SMILES	inhibition (RAW264.7 [1])	inhibition (RAW264.7 [2])	inhibition (RAW264.7 [3])	inhibition (RAW264.7 [4])	inhibition (RAW264.7 [6])	inhibition (RAW264.7 [8])	inhibition (RAW264.7 [5])	inhibition (RAW264.7 [7])
1100	1600	C=C(C)C(O)Cc1c(O)ccc(C(=O)/C=C/c2ccccc2)c1O (racemic)	Active	Active	Active	Active	Active	Active	–	–
1100	1200	C=C(C)[C@H](O)Cc1c(O)ccc(C(=O)/C=C/c2ccccc2)c1O	Active	Active	Active	Active	Active	Active	–	–
–	–	C=C(C)[C@@H](O)Cc1c(O)ccc(C(=O)/C=C/c2ccccc2)c1O	–	–	–	–	–	–	inactive	inactive
